Measurements pooled from the literature.
Target: Beta-adrenergic receptor kinase 1 (GRK2, Homo sapiens, UniProt P25098)
Sequence (P25098 1-689, as in one of the studies): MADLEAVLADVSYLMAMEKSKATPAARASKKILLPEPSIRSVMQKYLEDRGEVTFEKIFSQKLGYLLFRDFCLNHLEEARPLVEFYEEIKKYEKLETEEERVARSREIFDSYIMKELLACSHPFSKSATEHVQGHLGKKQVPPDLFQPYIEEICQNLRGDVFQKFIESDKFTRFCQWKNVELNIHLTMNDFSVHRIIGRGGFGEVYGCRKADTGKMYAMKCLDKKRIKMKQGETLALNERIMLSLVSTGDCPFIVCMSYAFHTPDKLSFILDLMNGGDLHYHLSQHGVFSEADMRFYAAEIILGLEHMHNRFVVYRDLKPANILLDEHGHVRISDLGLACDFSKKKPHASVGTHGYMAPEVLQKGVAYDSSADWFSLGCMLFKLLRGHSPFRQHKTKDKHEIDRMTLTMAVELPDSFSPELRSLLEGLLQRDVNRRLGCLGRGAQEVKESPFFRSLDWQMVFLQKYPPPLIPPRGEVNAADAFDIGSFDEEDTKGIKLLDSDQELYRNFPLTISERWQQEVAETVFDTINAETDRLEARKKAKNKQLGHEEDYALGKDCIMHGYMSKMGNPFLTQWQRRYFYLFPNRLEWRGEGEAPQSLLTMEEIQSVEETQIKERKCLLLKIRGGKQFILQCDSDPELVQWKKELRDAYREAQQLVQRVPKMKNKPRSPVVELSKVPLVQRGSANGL

| Structure (SMILES) | test | conditions | endpoint | value |
| --- | --- | --- | --- | --- |
| O=C(NC[C@@H]1[C@H]2CN(C(=O)OCc3cc(C(F)(F)F)cc(C(F)(F)F)c3)C[C@@H]12)c1ccc2[nH]nnc2c1 | cell-free assay, competition with immobilised ligand | 1 µM | remaining binding | 71% |
| N[C@H]1CCN(c2nccc(-c3cnn4ncccc34)n2)C1 | binding, competition with immobilised ligand | 1 µM | remaining binding | 80% |
| O=C(NS(=O)(=O)c1ccc(NCC2CCOCC2)c([N+](=O)[O-])c1)c1ccc(N2CCN(Cc3ccc(C(F)(F)F)cc3-c3ccc(Cl)cc3)CC2)cc1Oc1cnc2[nH]ccc2c1 | cell-free assay, competition with immobilised ligand | 1 µM | remaining binding | 91% |
| N#CCCc1ccc2c(c1)-c1[nH]c3ccc([N+](=O)[O-])cc3c1CC(=O)N2 | cell-free assay | 0.5 µM | remaining signal | 96.4% |
| Cc1sc(C(=O)NC2COC2)cc1-n1cc(NC(=O)Nc2c(F)cccc2Cl)cn1 | enzyme activity, inhibitor | 10 µM | remaining activity | 106% |
| Nc1ncnc2occ(-c3ccc(NC(=O)Nc4cc(C(F)(F)F)ccc4F)cc3)c12 | cell-free assay, inhibitor | 20 µM | remaining signal | 81% |
| CN1CC(Oc2cnc(C#N)cc2-c2ccn3nc(NC(=O)C4CC4)cc3c2)C1 | enzyme activity, inhibitor | 1 µM | inhibition | 5% |
| Cc1noc([C@H]2C[C@@H](c3ccc(C(F)(F)F)cc3)CN(C(=O)N3CCS(=O)(=O)C3)C2)n1 | cell-free assay, competition with immobilised ligand | 1 µM | remaining binding | 83% |
| COc1cc2ncnc(Nc3ccc(Oc4ccccc4)cc3C)c2cc1OC | enzyme activity, inhibitor | 1 µM | inhibition | -1% |
| O=C(O)[C@H]1[C@H](Cn2nnc3ccccc3c2=O)CC[C@@H]1C(=O)c1ccc(OCCC2CCOCC2)cc1 | cell-free assay, competition with immobilised ligand | 1 µM | remaining binding | 61% |
| Cc1ccc(C(=O)NCc2ccsc2)cc1C#Cc1cn(C(C)C)c2ncnc(N)c12 | enzyme activity, inhibitor | 1 µM | activity vs control | 101% |
| COc1cccc2c(NCc3ccccc3)nc(-n3c(N)nc4ccccc43)nc12 | target engagement in cells, inhibitor, chemoproteomics | 20 mM | inhibition | -14.5% |
| CC(C)(C)c1nc(-c2cccc(NS(=O)(=O)c3c(F)cccc3F)c2F)c(-c2ccnc(N)n2)s1 | enzyme activity, inhibitor, radiometric | 1 µM | remaining activity | 95% |
| CC(C)(O)[C@H]1CC[C@H](Nc2ccc3ncc(-c4cccc(C(F)(F)F)c4)n3n2)CC1 | enzyme activity, inhibitor | 1 µM | remaining activity | 116% |
| O=C(Nc1cnn(-c2csc(C(=O)NC3COC3)c2)c1)Nc1c(F)cccc1Cl | enzyme activity, inhibitor | 5 µM | remaining activity | 106% |
| Cc1ccc(C(=O)Nc2ccc(CN3CCN(C)CC3)c(C(F)(F)F)c2)cc1C#Cc1cnc2cccnn12 | enzyme activity, inhibitor | 23.5 nM | remaining activity | 77% |
